Assay results from ChEMBL document CHEMBL5257020, “Discovery of a 9-mer Cationic Peptide (LTX-315) as a Potential First in Class Oncolytic Peptide” (J Med Chem, 2016).
Where a SMILES comes first, the peptide text is derived from it. [ ]: non-standard residue; d: D form. ξ: configuration not given here. ξDip = NC(C(=O)O)C(c1ccccc1)c1ccccc1

Assays:
[1] = biological target: T1, Cytochrome P450 2E1 (Homo sapiens, UniProt P05181); test: Inhibition of CYP2E1 in human liver microsomes using chlorzoxazone as substrate assessed as reduction in substrate hydroxylation incubated for 5 mins in presence of beta-NADPH measured by LC-MS/MS analysis; assay type: ADME, Microsome
Procedure, shortened: (§1)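 Pooled human liver microsomes (50 donors) in 100 mM phosphate, pH 7.4, with 2 mM β-NADPH. Protein 0.1 mg/mL (2A6, 2C8, 2C9, 2E1, 3A4) or 0.3 mg/mL (1A2, 2B6, 2C19, 2D6). Test article 0–100 μM final, preincubated ~37 °C 5 or 30 min before isoform-selective substrate. Quenched in methanol with internal standard. Metabolite measured by LC–MS/MS against standard curve. Duplicates, with selective inhibitor positive controls.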

[2] = Ratio of drug concentration in rat blood to plasma measured after 60 mins by LC-MS/MS analysis; assay type: ADME, cell-free
Procedure, shortened: (§2)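 Pooled fresh whole blood (≥3 male and 3 female human, beagle dog or rat donors) spiked to 200 ng/mL. Incubated ~37 °C on rotary mixer over 0–120 min. Hematocrit determined. Blood and plasma analysed by LC–MS/MS. Blood/plasma ratio = Cb/C. Cell association = {[C(1 − H)]/Cb} × 100. Values at 60 min, mean of two independent measurements.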

[3] = biological target: T2, Cytochrome P450 2B6 (Homo sapiens, UniProt P20813); test: Inhibition of CYP2B6 in human liver microsomes using bupropion as substrate assessed as reduction in substrate hydroxylation incubated for 5 mins in presence of beta-NADPH measured by LC-MS/MS analysis; assay type: ADME, Microsome; procedure, shortened: as §1
[4] = Ratio of drug concentration in human blood to plasma measured after 60 mins by LC-MS/MS analysis; assay type: ADME, cell-free; procedure, shortened: as §2
[5] = biological target: T2, Cytochrome P450 2B6; test: Inhibition of CYP2B6 in human liver microsomes using bupropion as substrate assessed as reduction in substrate hydroxylation incubated for 30 mins in presence of beta-NADPH measured by LC-MS/MS analysis; assay type: ADME, Microsome; procedure, shortened: as §1
[6] = Drug uptake in Beagle dog Red blood cells at 60 mins by LC-MS/MS analysis; assay type: ADME, cell-based, Canis lupus familiaris; settings: erythrocyte, 1 h; procedure, shortened: as §2
[7] = Stability in pooled and cryopreserved rat hepatocytes assessed as half life at 1 uM measured for 90 mins by LC-MS/MS analysis; assay type: ADME, cell-based, Hepatocyte
Procedure, shortened: (§3)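 Pooled cryopreserved rat or human hepatocytes, 0.5 million cells/mL, ~37 °C, peptide at 1 μM initial. Supernatants analysed by LC–MS/MS with peak height referenced to time zero. t1/2 = −0.693/slope of ln concentration vs time. Duplicate experiments. Testosterone, midazolam and 4-methylumbelliferone served as metabolic-competence controls.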

[8] = Hemolytic activity in human red blood cells incubated for 1 hr by spectrophotometric microtiter plate reader method; assay type: toxicity, cell-based, Erythrocyte
[9] = biological target: T3, Cytochrome P450 3A4 (Homo sapiens, UniProt P08684); test: Inhibition of CYP3A4 in human liver microsomes using midazolam as substrate assessed as reduction in substrate hydroxylation incubated for 30 mins in presence of beta-NADPH measured by LC-MS/MS analysis; assay type: ADME, Microsome; procedure, shortened: as §1
[10] = Protein binding in human plasma assessed as bound fraction at 200 to 1000 ng/ml incubated for 20 hrs in presence of AEBSF by LC-MS/MS analysis; assay type: ADME, cell-free; settings: dose 200-1000 ng/ml, read-out: PPB
Procedure, shortened: (§4)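 Pooled plasma (human volunteers; Han Wistar rat; Beagle dog) containing AEBSF 1 mg/mL. Spiked to 200, 500 or 1000 ng/mL final, in duplicate. Ultracentrifuged 45 000 rpm, 37 °C, 20 h. Supernatant quantified by LC–MS/MS. % bound = [(C − CS)/C] × 100. Values are upper limits because of residual degradation.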

[11] = biological target: Cytochrome P450 1A2 (Homo sapiens, UniProt P05177); test: Inhibition of CYP1A2 in human liver microsomes using as phenacetin substrate assessed as reduction in O-deethylation of phenacetin incubated for 5 mins in presence of beta-NADPH by LC-MS/MS analysis; assay type: ADME, Microsome; procedure, shortened: as §1
[12] = biological target: Cytochrome P450 2D6 (Homo sapiens, UniProt P10635); test: Inhibition of CYP2D6 in human liver microsomes using bufuralol as substrate assessed as reduction in substrate hydroxylation incubated for 5 mins in presence of beta-NADPH measured by LC-MS/MS analysis; assay type: ADME, Microsome; procedure, shortened: as §1
[13] = Protein binding in Beagle dog plasma assessed as bound fraction at 200 to 1000 ng/ml incubated for 20 hrs in presence of AEBSF by LC-MS/MS analysis; assay type: ADME, cell-free, Canis lupus familiaris; settings: dose 200-1000 ng/ml, read-out: PPB; procedure, shortened: as §4
[14] = Ratio of drug concentration in Beagle dog blood to plasma measured after 60 mins by LC-MS/MS analysis; assay type: ADME, cell-free, Canis lupus familiaris; procedure, shortened: as §2
[15] = biological target: T1, Cytochrome P450 2E1; test: Inhibition of CYP2E1 in human liver microsomes using chlorzoxazone as substrate assessed as reduction in substrate hydroxylation incubated for 30 mins in presence of beta-NADPH measured by LC-MS/MS analysis; assay type: ADME, Microsome; procedure, shortened: as §1
[16] = biological target: T3, Cytochrome P450 3A4; test: Inhibition of CYP3A4 in human liver microsomes using testosterone as substrate assessed as reduction in substrate hydroxylation incubated for 5 mins in presence of beta-NADPH measured by LC-MS/MS analysis; assay type: ADME, Microsome; procedure, shortened: as §1
[17] = biological target: Cytochrome P450 2C19 (Homo sapiens, UniProt P33261); test: Inhibition of CYP2C19 in human liver microsomes using (S)-mephenytoin as substrate assessed as reduction in substrate hydroxylation incubated for 30 mins in presence of beta-NADPH measured by LC-MS/MS analysis; assay type: ADME, Microsome; procedure, shortened: as §1
[18] = biological target: T3, Cytochrome P450 3A4; test: Inhibition of CYP3A4 in human liver microsomes using midazolam as substrate assessed as reduction in substrate hydroxylation incubated for 5 mins in presence of beta-NADPH measured by LC-MS/MS analysis; assay type: ADME, Microsome; procedure, shortened: as §1
[19] = Drug recovery in human plasma incubated for 20 hrs in presence of serine protease inhibitor AEBSF (reference value: 176 ng/ml); assay type: ADME, cell-free
[20] = Stability in pooled and cryopreserved rat hepatocytes assessed as intrinsic clearance measured per 10^6 cells at 1 uM measured for 90 mins by LC-MS/MS analysis; assay type: ADME, cell-based, Hepatocyte; settings: read-out: CLH
Procedure, shortened: (§5)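 Pooled cryopreserved hepatocytes at 0.5 million cells/mL, incubated at about 37 °C with 1 μM initial peptide. Supernatant after centrifugation analysed by LC–MS/MS (MRM) using a D-Trp7,9,10-substance P internal standard. Peak height was referenced to time zero, and t1/2 = −0.693/slope of ln concentration vs time. Clint = 0.693/t1/2 × Vinc per million cells. Testosterone, midazolam and 4-methylumbelliferone were the positive controls. Duplicates; mean of two experiments.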

[21] = biological target: Cytochrome P450 2C9 (Homo sapiens, UniProt P11712); test: Inhibition of CYP2C9 in human liver microsomes using diclofenac as substrate assessed as reduction in substrate hydroxylation incubated for 5 mins in presence of beta-NADPH measured by LC-MS/MS analysis; assay type: ADME, Microsome; procedure, shortened: as §1
[22] = Stability in pooled and cryopreserved human hepatocytes assessed as half life at 1 uM measured for 90 mins by LC-MS/MS analysis; assay type: ADME, cell-based, Hepatocyte; procedure, shortened: as §3
[23] = Stability in pooled and cryopreserved human hepatocytes assessed as intrinsic clearance measured per 10^6 cells at 1 uM measured for 90 mins by LC-MS/MS analysis; assay type: ADME, cell-based, Hepatocyte; settings: read-out: CLH; procedure, shortened: as §5
[24] = biological target: Cytochrome P450 2A6 (Homo sapiens, UniProt P11509); test: Inhibition of CYP2A6 in human liver microsomes using coumarin as substrate assessed as reduction in substrate hydroxylation incubated for 30 mins in presence of beta-NADPH measured by LC-MS/MS analysis; assay type: ADME, Microsome; procedure, shortened: as §1
Chain of Cytochrome P450 2A6 (P11509 whole entry): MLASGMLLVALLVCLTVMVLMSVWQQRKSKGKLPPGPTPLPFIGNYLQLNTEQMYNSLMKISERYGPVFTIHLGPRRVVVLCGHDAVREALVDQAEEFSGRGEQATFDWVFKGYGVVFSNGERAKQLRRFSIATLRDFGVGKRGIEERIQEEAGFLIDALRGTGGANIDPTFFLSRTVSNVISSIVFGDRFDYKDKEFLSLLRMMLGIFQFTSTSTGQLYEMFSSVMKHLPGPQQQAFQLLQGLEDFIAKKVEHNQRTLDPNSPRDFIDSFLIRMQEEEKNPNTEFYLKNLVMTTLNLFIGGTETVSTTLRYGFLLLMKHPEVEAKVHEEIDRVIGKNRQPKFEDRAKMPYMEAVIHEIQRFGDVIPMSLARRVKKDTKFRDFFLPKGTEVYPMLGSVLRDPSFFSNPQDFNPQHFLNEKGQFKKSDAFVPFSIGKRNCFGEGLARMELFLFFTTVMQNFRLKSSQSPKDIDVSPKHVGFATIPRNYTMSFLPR

T3 sequence (P08684 whole entry): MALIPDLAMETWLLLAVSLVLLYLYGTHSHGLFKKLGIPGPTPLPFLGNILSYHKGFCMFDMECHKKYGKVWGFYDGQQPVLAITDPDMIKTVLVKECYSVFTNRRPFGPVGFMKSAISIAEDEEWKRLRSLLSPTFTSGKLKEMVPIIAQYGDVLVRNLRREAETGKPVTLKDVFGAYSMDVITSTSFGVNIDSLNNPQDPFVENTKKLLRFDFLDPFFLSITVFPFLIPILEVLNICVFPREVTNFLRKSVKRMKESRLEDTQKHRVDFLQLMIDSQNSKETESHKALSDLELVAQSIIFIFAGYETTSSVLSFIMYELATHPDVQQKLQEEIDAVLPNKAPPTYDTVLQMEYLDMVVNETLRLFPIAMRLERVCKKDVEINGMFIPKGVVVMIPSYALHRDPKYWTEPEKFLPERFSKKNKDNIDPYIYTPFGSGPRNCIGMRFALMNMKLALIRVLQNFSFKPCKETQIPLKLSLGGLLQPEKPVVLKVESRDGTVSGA
T1 sequence (P05181 whole entry, canonical isoform): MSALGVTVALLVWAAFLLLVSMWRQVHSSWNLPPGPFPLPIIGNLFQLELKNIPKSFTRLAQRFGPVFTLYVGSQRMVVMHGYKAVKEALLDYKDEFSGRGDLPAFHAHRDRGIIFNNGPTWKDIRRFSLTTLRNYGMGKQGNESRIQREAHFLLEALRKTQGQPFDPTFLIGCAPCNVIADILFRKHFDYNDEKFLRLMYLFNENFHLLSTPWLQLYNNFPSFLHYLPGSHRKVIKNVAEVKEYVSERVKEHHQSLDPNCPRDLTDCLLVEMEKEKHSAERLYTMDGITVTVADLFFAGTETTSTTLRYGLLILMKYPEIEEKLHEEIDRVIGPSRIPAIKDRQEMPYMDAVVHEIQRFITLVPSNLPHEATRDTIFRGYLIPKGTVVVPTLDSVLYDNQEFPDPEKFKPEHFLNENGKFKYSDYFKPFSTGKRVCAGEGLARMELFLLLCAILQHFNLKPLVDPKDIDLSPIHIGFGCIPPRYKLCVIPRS
T2 sequence (P20813 whole entry): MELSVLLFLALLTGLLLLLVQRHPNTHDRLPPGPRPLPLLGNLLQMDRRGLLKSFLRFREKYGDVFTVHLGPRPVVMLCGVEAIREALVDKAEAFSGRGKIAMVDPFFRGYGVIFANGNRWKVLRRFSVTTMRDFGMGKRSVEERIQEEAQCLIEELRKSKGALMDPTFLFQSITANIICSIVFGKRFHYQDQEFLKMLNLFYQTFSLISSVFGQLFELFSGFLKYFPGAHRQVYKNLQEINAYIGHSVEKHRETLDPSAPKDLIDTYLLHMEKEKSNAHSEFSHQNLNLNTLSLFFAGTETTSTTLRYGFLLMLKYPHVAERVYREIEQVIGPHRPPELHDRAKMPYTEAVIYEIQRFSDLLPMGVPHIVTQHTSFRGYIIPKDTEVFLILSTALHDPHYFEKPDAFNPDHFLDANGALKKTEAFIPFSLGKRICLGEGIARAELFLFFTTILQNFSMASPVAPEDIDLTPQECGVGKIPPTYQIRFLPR
Chain of Cytochrome P450 2D6 (P10635 whole entry): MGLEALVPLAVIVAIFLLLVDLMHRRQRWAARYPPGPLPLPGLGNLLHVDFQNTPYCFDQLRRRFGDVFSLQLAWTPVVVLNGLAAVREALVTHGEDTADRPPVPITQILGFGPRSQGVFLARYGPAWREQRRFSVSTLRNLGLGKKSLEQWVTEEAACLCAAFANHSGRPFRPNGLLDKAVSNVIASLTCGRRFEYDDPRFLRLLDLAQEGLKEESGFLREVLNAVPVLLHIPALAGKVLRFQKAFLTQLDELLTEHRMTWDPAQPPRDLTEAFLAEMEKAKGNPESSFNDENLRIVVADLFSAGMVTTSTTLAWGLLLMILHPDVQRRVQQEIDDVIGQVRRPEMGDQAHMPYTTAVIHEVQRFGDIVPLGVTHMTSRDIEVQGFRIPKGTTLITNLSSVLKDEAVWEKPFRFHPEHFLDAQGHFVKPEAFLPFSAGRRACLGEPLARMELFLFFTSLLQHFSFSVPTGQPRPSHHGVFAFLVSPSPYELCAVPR
Chain of Cytochrome P450 2C9 (P11712 whole entry): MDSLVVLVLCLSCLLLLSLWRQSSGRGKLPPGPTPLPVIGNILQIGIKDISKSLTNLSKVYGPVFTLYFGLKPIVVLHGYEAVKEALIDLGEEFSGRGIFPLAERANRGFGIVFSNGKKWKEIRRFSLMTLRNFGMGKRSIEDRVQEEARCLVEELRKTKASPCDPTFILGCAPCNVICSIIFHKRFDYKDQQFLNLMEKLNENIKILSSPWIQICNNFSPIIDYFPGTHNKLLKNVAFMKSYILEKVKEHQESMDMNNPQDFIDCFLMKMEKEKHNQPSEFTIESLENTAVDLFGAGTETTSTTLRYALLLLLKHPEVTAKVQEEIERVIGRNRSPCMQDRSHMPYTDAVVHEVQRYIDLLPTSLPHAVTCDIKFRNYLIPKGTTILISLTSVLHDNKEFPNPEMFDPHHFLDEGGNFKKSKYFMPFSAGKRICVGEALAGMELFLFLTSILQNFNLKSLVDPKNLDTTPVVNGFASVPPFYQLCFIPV
Chain of Cytochrome P450 2C19 (P33261 whole entry): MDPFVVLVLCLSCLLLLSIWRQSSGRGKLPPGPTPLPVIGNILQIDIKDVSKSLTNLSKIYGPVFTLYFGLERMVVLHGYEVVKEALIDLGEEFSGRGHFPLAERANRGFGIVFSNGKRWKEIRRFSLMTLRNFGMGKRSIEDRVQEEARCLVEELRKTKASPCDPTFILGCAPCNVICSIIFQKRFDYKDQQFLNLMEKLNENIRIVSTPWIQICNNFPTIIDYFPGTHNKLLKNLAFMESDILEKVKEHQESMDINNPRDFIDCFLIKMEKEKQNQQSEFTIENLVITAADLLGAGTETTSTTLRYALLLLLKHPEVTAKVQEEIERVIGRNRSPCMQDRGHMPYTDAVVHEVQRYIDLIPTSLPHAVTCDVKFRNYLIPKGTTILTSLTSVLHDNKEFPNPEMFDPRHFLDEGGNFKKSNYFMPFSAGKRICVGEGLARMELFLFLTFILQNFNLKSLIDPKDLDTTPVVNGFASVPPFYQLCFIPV
Chain of Cytochrome P450 1A2 (P05177 whole entry): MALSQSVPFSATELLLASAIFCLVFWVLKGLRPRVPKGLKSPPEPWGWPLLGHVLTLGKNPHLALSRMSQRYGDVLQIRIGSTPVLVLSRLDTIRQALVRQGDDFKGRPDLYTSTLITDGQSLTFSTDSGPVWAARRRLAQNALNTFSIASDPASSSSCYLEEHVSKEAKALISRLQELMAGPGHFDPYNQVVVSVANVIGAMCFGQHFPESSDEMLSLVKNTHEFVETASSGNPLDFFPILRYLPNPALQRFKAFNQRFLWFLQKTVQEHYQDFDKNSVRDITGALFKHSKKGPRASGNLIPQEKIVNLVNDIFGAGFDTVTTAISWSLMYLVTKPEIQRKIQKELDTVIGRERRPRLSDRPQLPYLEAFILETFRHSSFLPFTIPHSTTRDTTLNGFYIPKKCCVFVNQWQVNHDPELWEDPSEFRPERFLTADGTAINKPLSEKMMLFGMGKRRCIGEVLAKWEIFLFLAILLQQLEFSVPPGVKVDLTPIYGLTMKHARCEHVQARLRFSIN

`NCCCC[C@H](NC(=O)C(NC(=O)[C@H](Cc1c[nH]c2ccccc12)NC(=O)[C@H](CCCCN)NC(=O)[C@H](CCCCN)NC(=O)[C@H](Cc1c[nH]c2ccccc12)NC(=O)[C@H](Cc1c[nH]c2ccccc12)NC(=O)[C@H](CCCCN)NC(=O)[C@@H](N)CCCCN)C(c1ccccc1)c1ccccc1)C(N)=O` (some centres undefined) (H-KKWWKKW[ξDip]K-NH2) gave an IC50 [1] of 30.9 µM, a blood plasma ratio at 1 h [2] of 1.03 and an IC50 [3] of 27.7 µM. The blood plasma ratio at 1 h [4] was 0.76, the IC50 [5] was 18.6 µM and the Drug uptake [6] was 76%. For the same molecule, the half-life at 1 µM [7] was 1.18 h, the EC50 at 1 h [8] was greater than 695 µM and the IC50 [9] was 63.7 µM. It also gave a fraction unbound at 20 h [10] greater than 0.2, an IC50 [11] of 37.9 µM and an IC50 [12] of 21.9 µM. It also gave a fraction unbound at 20 h [13] greater than 0.08, a blood plasma ratio at 1 h [14] of 2.19 and an IC50 [15] of 30 µM. For the same molecule, the IC50 [16] was 9.3 µM, the IC50 [17] was greater than 100 µM and the IC50 [18] was 18.8 µM. It also gave a Drug recovery [19] of 131 ng/mL, a hepatocyte CLint at 1 µM [20] of 20 µL/min/1e6 cells and an IC50 [21] of 8.8 µM. For the same molecule, the half-life at 1 µM [22] was 1.07 h, the hepatocyte CLint at 1 µM [23] was 22 µL/min/1e6 cells and the IC50 [24] was 26.3 µM.
